assay: Toxicity liver stage against HepG2, at 10uM; type: cell-based; parameters: test concentration 10 uM, cell line HepG2-A16-CD81EGFP; conditions: human, HepG2-A16-CD81EGFP cells; read-out: INHIBITION
Method in brief: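 Uninfected HepG2-A16-CD81EGFP cells, 3 × 10^3 per well, 1536-well, plated on prespotted compound at 10 μM final, parasite-free screening media added to match infected plates; puromycin 10 μM positive, DMSO 0.5% negative; run in parallel with 48 h PbLuc assay at 37 °C, 5% CO2; viability by CellTiter-Glo luminescence, normalized to controls.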

Compound | cytotoxicity at 10 µM [%]
O=C(NC[C@H]1OC[C@@H](NC2CCOCC2)[C@@H]1O)C1CCCC1 | -1
COCCOc1ccnc(-c2noc([C@@H]3CCCN3CC3CC3)n2)c1 | -4.55
O=C(C1CC1)N1CC[C@H](c2nnc(Cc3c[nH]c4ccccc34)o2)C1 | 4.09
CCOC(=O)Cc1csc(NC(=O)c2ccc(=O)[nH]n2)n1 | -1.23
O=C(Cc1ccccc1)N1CC(=O)N(Cc2ccco2)CC(O)C1 (stereo not drawn) | -4.05
CC(C)NC(=O)N1CCOC2(CCCNC2)C1 (stereo not drawn) | 4.76
CCN1CC2(CCCCN2C(=O)C2CCCCC2)CC1=O (stereo not drawn) | 18.3
CCNC(=O)N1CCC2(CC1)CCn1c(-c3cccc(OC)c3)cnc12 | 2.81
COCCN1CCCC12CCCN(c1ncccn1)C2 (stereo not drawn) | -6.9
CS(=O)(=O)N[C@@H]1COC[C@@H]2CN(Cc3ccco3)C[C@@H]21 | -1.43
CC(C)CNC(=O)c1ccc2c(c1)nc1n2CCN(Cc2ccco2)C1 | -3.78
CC(=O)N1CCN(C(=O)Cn2ccc3c(Cl)cccc32)CC1 | -0.643
O=C(O)CSC1CCc2ccccc2NC1=O (stereo not drawn) | 1.13
CCOC(=O)N1CCN(C(=O)c2sc(-c3ccc(F)cc3)nc2C)CC1 | 10.7
Cc1cccc(C(=O)N2C[C@@H]3OCCN(C(C)C)[C@@H]3C2)n1 | -9.2
CCn1c(NCc2ccccn2)nc2c(C)nn(C)c2c1=O | 9.51
CC(=O)N1CCCC(c2ccc(CO)c(-c3c(C)noc3C)n2)C1 (stereo not drawn) | -4.09
CC(=O)N1CCC(c2noc(C3CCC(=O)N3)n2)CC1 (stereo not drawn) | 1.64
CC(C)c1cc(C(=O)N2CCCC(c3cc(=O)nc4n3CCC4)C2)no1 (stereo not drawn) | 0.983
COc1ccc(C2CN(c3ncccn3)CCN2C(C)=O)cc1 (stereo not drawn) | 5.27
Cc1cc(N(C)C)nc(C2(C)CCCN2CC(N)=O)n1 (stereo not drawn) | -2.8
COCC(=O)NC(c1ccccc1)c1ccc2c(c1)CCCO2 (stereo not drawn) | -1.83

Compound | cytotoxicity at 10 µM [%]
Cc1cc(C2CCCN2Cc2nnc(-c3ccco3)o2)on1 (stereo not drawn) | 8.92
NC(=O)c1ccc(CNC(=O)NCc2cc[nH]n2)cc1 | 12.3
CC(Cc1cccc(F)c1)C(=O)NS(=O)(=O)c1cnn(C)c1 (stereo not drawn) | 2.11
CCNc1cc2c(nn1)CCN(C(=O)C1Cc3ccccc3O1)C2 (stereo not drawn) | -9.32
COC1CCN(C(=O)Cn2nc(C)cc2C)CC1 | 3.81
O=C(NCC1(N2CCOCC2)CCSC1)Nc1ccncc1 (stereo not drawn) | 12.5
O=S(=O)(NCC1COc2ccccc2C1)N1CCOCC1 (stereo not drawn) | -1.5
COCCNC(=O)Nc1cccc(COCCOC(C)C)c1 | 6.13
O=C(NC1CCC(C(=O)N2CCSCC2)CC1)N1CCOCC1 (stereo not drawn) | 13.1
O=C(NC1CC1)c1nnn(-c2cccc(C(F)(F)F)c2)c1C1CC1 | 4.01
Cc1cc(C)n(CC2CN(Cc3cccnc3)CCO2)n1 (stereo not drawn) | -3.08
Cc1cc(C)n(C2CCCN(C(=O)c3ccc(F)c(F)c3)C2)n1 (stereo not drawn) | -4.91
COc1cc(F)ccc1N1CCN(Cc2nc(C)c(C)o2)CC1 | 10.7
CN(C(=O)COC1CCCCC1)C1CCN(CC2CCOC2)CC1 (stereo not drawn) | 0.33
Cc1c(C(=O)NC2(C#N)CCSC2)cnn1-c1ccccc1Cl (stereo not drawn) | -2.06
CCc1n[nH]c(=O)c(C(=O)N2CCSC(C)(C)C2)c1CC | 18.6
COC(C)(C)CNC(=O)c1cn(-c2cccc(Cl)c2F)nn1 | 8.83
Cc1cccc(S(=O)(=O)NCC(C)(C)CC(C)O)c1C#N (stereo not drawn) | -1.37
Cc1ccsc1CN(C)c1cc(N2CCCC2CO)ncn1 (stereo not drawn) | 11.7
Cc1cc(C)cc(C(=O)N2CCN(C(=O)N(C)C)CC2(C)C)c1 | 1.98
CSC(C)(C)CNC(=O)NC1CCN(C)CC1 | 18.9
O=C(Cc1cccs1)N1Cc2nc(COCC3CC3)oc2C1 | 2.55

Compound | cytotoxicity at 10 µM [%]
CN(C)C(=O)C1CCC2(CCN(C(=O)Nc3cccc(F)c3)CC2)O1 (stereo not drawn) | -104
O=C(Cc1cccnc1)N1CCCC2(CCN(CC3CCOCC3)C2)C1 (stereo not drawn) | 2
CCS(=O)(=O)NC[C@]12COC[C@H]1CN(Cc1cc(C)on1)C2 | 2.34
CCCOc1ccc(C(=O)N2CCN3CCNC(=O)C3C2)cc1Cl (stereo not drawn) | -1.65
Cc1[nH]c2ccc(CNC3CCN(Cc4ccccn4)CC3)cc2c1C | 3.97
Cc1cnc(NC(=O)c2cccc(CN(C)Cc3ncccc3C)c2)s1 | 14.2
COCc1ncc(CN2CCC3(CCNCC3)CC2)cn1 | -139
O=C(NC1CCCN(c2ncccn2)C1)c1cn2ccccc2n1 (stereo not drawn) | -4.38
O=C(NCCC1CN(Cc2c[nH]cn2)CCO1)c1ccccc1O (stereo not drawn) | 0.423
CCN1CC2(CCC1=O)CCN(C(=O)c1ccc(C)cc1O)CC2 | -0.0198
CCCc1nc(C)cc(NCc2ccc(S(N)(=O)=O)cc2)n1 | 10.3
Cc1csc2c(=O)n(CCSc3cnn[nH]3)cnc12 | -3.61
O=S1(=O)CCC(n2cc(C3=CCN(CCN4CCCCC4)CC3)cn2)C1 (stereo not drawn) | -8.29
CC(C)Cc1noc(CN(C)C[C@]2(O)CCCN3CCCC[C@@H]32)n1 | -2.36
CCc1nc(C)sc1CN(Cc1ccncc1)C1CCN(C)CC1 | 6.4
CC(C)C(O)C1CCN(c2ccnc(C(=O)NCc3ccco3)c2)CC1 (stereo not drawn) | -0.598
CS(=O)(=O)N1C[C@H]2CNC[C@@]2(C(=O)NCCOc2ccccc2)C1 | 2.1
CCC[C@@H]1CN(C(=O)c2cc(-c3cccs3)n(C)n2)C[C@H]1NS(C)(=O)=O | -1.63
CC(C)(C)C(=O)N[C@H]1CC[C@H](Nc2nccc(-c3ccncc3)n2)C1 | 5.05
O=C1NCCN2CCN(C(=O)Nc3ccc(-c4ccccc4)cc3)CC12 (stereo not drawn) | -119
CCc1nc(C)c(CN2CCOC(Cc3cccc4ccccc34)C2)[nH]1 (stereo not drawn) | -5.54
NC(=O)NCCC(=O)N1CCC(c2cc(-c3ccccc3Cl)n[nH]2)CC1 | -6.67

Compound | cytotoxicity at 10 µM [%]
Cc1ccccc1CN(CCN(C)C)C(=O)c1ccc2nccn2c1 | -2.36
NCc1n[nH]c(=O)n1-c1cccc(Cl)c1Cl | -0.994
CC(C)c1ccc(CN2CCC(CNS(=O)(=O)C3CC3)C2)cc1 (stereo not drawn) | -1.37
Cn1cccc1-c1cc(C(=O)N2CCCC2c2ccc(C(N)=O)s2)[nH]n1 (stereo not drawn) | -1.33
Clc1cccc2c3c([nH]c12)CCN(Cc1cc2n(n1)CCCNC2)C3 | -17.1
O=c1c2ccccc2ncn1Cc1cc(C2CC2)[nH]n1 | 3.8
O=C1CCC2(CCN(Cc3cc(F)cc(F)c3)CC2)CN1CCO | -11.6
CCS(=O)(=O)N1CCC(c2nnc(CN3CCOCC3)n2C)CC1 | 17
Cc1nccnc1CN1CCC2(CCCN(C3CCOCC3)C2=O)C1 (stereo not drawn) | -5.44
CN1C(=O)CC(C(=O)O)C12CCN(Cc1ccc(F)cc1Cl)CC2 (stereo not drawn) | -4.88
Cn1ncc2c(N3CCN(C(N)=O)CC3)nc(C3CCCC3)nc21 | 18.2
Cc1nc(CN2CCCC(Cn3cc(CCO)nn3)C2)c[nH]1 (stereo not drawn) | -21.1
O=C(CCN1CCCC1=O)NCc1cccnc1Oc1ccccc1 | -7.47
CS(=O)(=O)c1ccc(C(=O)N2CCCC(n3cccn3)C2)cc1 (stereo not drawn) | -6.98
CCOc1ccc(Cl)c(C(=O)NCCC(=O)Nc2ccccn2)n1 | -3.13
Cc1nc(-c2ccsc2)ccc1C(=O)NCCN1CCN(C)CC1 | -11.2
COc1cccc(C(=O)N(C)Cc2ncc(C)c(OC)c2C)c1OC | -7.02
CCc1noc(CNc2ccc(C(=O)N3CCCC(C)C3)cc2C)n1 (stereo not drawn) | -10.8
Cc1nccc(-c2cccc(NCC(=O)N3CCCCCCC3)c2)n1 | -0.513
Cc1ccc2oc(C(=O)N3CCCC(n4nc(C)cc4C)C3)cc2n1 (stereo not drawn) | 1.25
CC(O)CN1CCC(CNCc2ccccc2Br)CC1 (stereo not drawn) | -13.2
Cc1ncc(CNC2CCCN(Cc3noc(C4CC4)n3)C2)s1 (stereo not drawn) | -7.7

Compound | cytotoxicity at 10 µM [%]
c1ccc(Cn2ccnc2CN2CCCC2c2noc(C3CC3)n2)cc1 (stereo not drawn) | -0.818
CNc1snc(C)c1C(=O)N1CCCC(n2ccnc2C(C)C)C1 (stereo not drawn) | 1.66
Cc1csc(N2CCN(C(=O)Cc3ccsc3)CC2)n1 | 2.68
Cc1nn(C)c(N(C)C)c1CNC(C)Cc1c(F)cccc1F (stereo not drawn) | -1.03
c1nn(C2CCCCC2)cc1-c1cncn1CCCN1CCCCC1 | 2.37
c1cc(CN2CCCn3cnc(COCC4CC4)c3C2)ccn1 | 7.31
Cn1ccc(C(=O)N2C[C@@H]3OCCN(c4ncccn4)[C@@H]3C2)n1 | 5.7
C[C@@H]1CN(C(=O)C2CCOCC2)C[C@]12CCN(c1cccnc1)C2=O | 6.95
Cc1ncsc1CN1C[C@@H]2COC[C@]2(C(=O)NC(C)C)C1 | -98.6
Cc1ccc(CN2CCC3(CC2)C(=O)N(CCO)CCN3C)o1 | -1.63
CC(C)COCc1cncc2c1CCN(C(=O)c1cscn1)C2 | -108
O=C(c1nc2c(o1)CN(CC1CC1)C2)N1CCCC1 | -163
COCCNC(=O)[C@H]1C[C@@H]2CCN(c3nncs3)C[C@H]2O1 | -2.12
Cc1noc(C)c1C(=O)N1C[C@@H]2COC[C@]2(COc2ccccn2)C1 | 2.47
Cc1ccc(CN2CC[C@H]3CO[C@H](CN(C)Cc4ccco4)[C@H]3C2)s1 | 4.74
c1cnc(N2CCCn3nnc(COCC4CC4)c3C2)nc1 | -4.97
Cc1noc([C@@]23CCO[C@@H]2CCN(Cc2scnc2C)C3)n1 | -111
O=C(N[C@@H]1CN(Cc2ccccn2)[C@@H]2COC[C@@H]21)C1CCC1 | 8.67
CO[C@@H]1CC[C@H]2[C@H]1OCCN2Cc1ccccn1 | 1.06
C1CC(CN2C[C@@H]3CC[C@H]2CN(Cc2noc(C4CCCC4)n2)C3)C1 | -15.6

From ChEMBL document CHEMBL4513216, “Probing the Open Global Health Chemical Diversity Library for Multistage-Active Starting Points for Next-Generation Antimalarials” (ACS Infect Dis, 2020)
